MPTP inh: permeability transition pore inhibition. inhibition, % at 10 µM. 360,000 compounds, 1.4% hits. isolated mouse mitochondria, Ca2+ swelling absorbance, 30 min;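 active = inhibition of 50% or more, scaled per plate between neutral and stimulator controls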;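 note: 0% = DMSO wells given calcium and 100% = 1 mM EGTA wells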
TbMetRS inhib: blocks T. brucei methionyl-tRNA synthetase activity; inhibition, % at 11.9 µM; purified T. brucei MetRS, ATP depletion, Kinase-Glo luminescence; 360,000 compounds, 0.4% hits;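 active = inhibition above a per-plate cutoff of the control wells' mean inhibition plus 3 SD, cut at about 5.5% in these data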;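 note: 0% = DMSO wells median and 100% = median of wells with control inhibitor compound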
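technique = Kinase-Glo luminescence, ATP depletion format | system = purified MetRS (methionyl-tRNA synthetase) enzyme from Trypanosoma brucei | timing = 15 min preincubation, 2 h reaction, all 25 °C | evaluation = percent inhibition versus plate control medians | dosing = single dose, 11.9 µM final nominal, 0.9% final DMSO | also added = substrates ATP, L-methionine and bulk Escherichia coli tRNA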
NR3A LBD binder: modulates the human NR3A ligand-binding domain | AID 1259313 | NR3A LBD differential scanning fluorimetry, Tm shift; 0% = protein alone, 100% = glycine-bound protein | 340,000 compounds, 2.5% hits | Tm shift relative to glycine control, % at 25 µM;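 active = melting temperature shift of at least 10% of the positive control shift, at one fixed dose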
WT yeast gro inh: growth inhibition of WT yeast, mitochondrial fusion screen; mitochondrial fusion phenotypic screen, WT strain; inhibition, % at 10 µM; 190,000 compounds, 2.1% hits; AID 1362; in the data active = inhibition above about 58%; tested in S. cerevisiae
EBV gp42 inh: EBV gp42 inhibition; 220,000 compounds, 0.42% hits; Fluorescence polarization binding assay, mP read-out; Q1HVG2; inhibition, % (tested at 21.74 µM); in the data active = inhibition above about 50%
Target sequence (Q1HVG2 whole entry, looked up): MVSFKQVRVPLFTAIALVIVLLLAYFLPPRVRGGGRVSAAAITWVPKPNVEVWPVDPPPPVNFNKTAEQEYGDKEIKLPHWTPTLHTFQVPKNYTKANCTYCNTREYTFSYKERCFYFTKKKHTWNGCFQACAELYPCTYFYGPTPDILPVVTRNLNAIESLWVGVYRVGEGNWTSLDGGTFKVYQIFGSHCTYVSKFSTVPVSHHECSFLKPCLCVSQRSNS
CHOP inhibitor: blocks CHOP induction under ER stress; 220,000 compounds, 3.8% hits; inhibition, % at 10 µM; CHO-K1 CHOP-promoter luciferase, tunicamycin-induced, 15-18 h;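 active = compounds that reduced the stress-induced luciferase reporter signal by more than about 70% of percent inhibition, limit read from the data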;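 note: 0% = tunicamycin plus vehicle and 100% = wells without tunicamycin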
Rh123 counter: mitochondrial membrane potential, counter-screen; shares compounds with MPTP inh; isolated mitochondria, Rhodamine 123 fluorescence; inhibition, % at 10 µM; 5,000 compounds, 78% hits; in the data active = inhibition above about 22%;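 note: 0% = DMSO vehicle and 100% = positive control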
MPTP abs DR: dose response confirmation of mitochondrial permeability transition pore inhibitors | AID 651561 | IC50, µM | isolated mitochondria swelling, absorbance | shares compounds with MPTP inh | 780 compounds, 58% hits; in the data active = IC50 below about 20 µM
MPTP cs DR: MPTP inhibitor counter-screen activity, dose response | shares compounds with MPTP inh | 780 compounds, 49% hits | AID 651564 | isolated mitochondria counterscreen, fluorescence read-out | IC50, µM; in the data active = IC50 below about 80 µM
Starred values were filed as active, the others as inactive; i = inactive; nt = no result shown; ! = not active in a repeat. Hits are enriched below; roughly 6.4% of the tested compounds scored in any of these assays.

SMILES | MPTP inh | TbMetRS inhib | NR3A LBD binder | WT yeast gro inh | EBV gp42 inh | CHOP inhibitor | Rh123 counter | others
CCC(=O)Nc1ccc2nc3c(=O)[nH]c(=S)[nH]c3nc2c1 | 0 | 0 | -1 | nt | nt | nt | nt
CN(c1ccccc1)S(=O)(=O)c1ccc(NC(=S)Nc2ccccc2)cc1 | 96* | 0 | -5 | -7 | 14 | 47 | 91*
O=C(COC(=O)c1ccc(OC(F)F)cc1)NCc1cccs1 | -1 | 0 | 4 | nt | nt | nt | nt
CCOc1ccc(NC(=O)COC(=O)Cn2nc(C)c([N+](=O)[O-])c2C)cc1OCC | -2 | 0 | 0 | nt | nt | nt | nt
Cc1cccc2cc(/C=N/NC(=O)c3ccncc3)c(Cl)nc12 | 4 | 0 | 1 | nt | -9 | -12 | nt
COc1cccc(/C=N/Nc2ncnc(Cl)c2N)c1O | 0 | -1 | 7 | 55 | -3 | 37 | nt
COc1ccc(Cn2nnnc2C(c2ccc(C)cc2)N2CCN(C3CCCC3)CC2)cc1 (stereo not drawn) | 77* | -1 | -2 | 6 | -19 | 20 | -10 | MPTP abs DR=>100;MPTP cs DR=>80
S=C(NCc1ccccc1)Nc1cccc(Cl)c1 | 97* | 1 | -8 | 11 | -1 | 23 | 101*
CC(C)(C)c1cnnn1-c1ccc(/C=N/Nc2ccc([N+](=O)[O-])cc2)cc1 | 74* | -1 | 0 | -2 | -43 | 35 | 68*
CCN1CCN(Cc2ccc(NC(=O)Nc3ccccc3)cc2)CC1 | 1 | 0 | -1 | 17 | -26 | 20 | nt
COc1ccccc1NC(=O)Cn1c(C)cc(=O)c2cccc(OC)c21 | 70* | 0 | 0 | nt | -2 | 30 | 55*
COCC(C)n1c(-c2ccc3c(c2)NC(=O)CO3)csc1=Nc1ccc(OC(F)F)cc1 (stereo not drawn) | 70*! | 0 | -11 | 10 | -6 | 89* | 54*
O=C(Nc1ccccc1)N1CC=C(c2ccccc2)CC1 | nt | nt | nt | 8 | -9 | 35 | nt
C=CCNC(=S)NNC(=O)C(CCCC)CC(C)O (stereo not drawn) | 2 | -1 | 0 | 10 | -25 | -8 | nt
CC(C)(C)c1ccc(S(=O)(=O)N2CCC(N3CCCCC3)CC2)cc1 | 71* | 0 | 0 | nt | nt | nt | 2 | MPTP abs DR=i;MPTP cs DR=27*
O=C(Nc1ccc(Cl)cc1)C1=Cc2cc(Cl)ccc2OC1 | 99* | 1 | 26* | -5 | 0 | 64 | 113*
Cc1ccc(-c2nc3c(C)cc(Br)cn3c2Cc2ccsc2)cc1 | -1 | 0 | nt | nt | nt | nt | nt
CCn1c(SCC(=O)N2CCCC(C)C2)nc2c1c(=O)n(C)c(=O)n2C (stereo not drawn) | -1 | -1 | -1 | nt | nt | nt | nt
Oc1c(Cl)cc(Cl)cc1/C=C/c1ccc2cccc(O)c2n1 | 98* | 1 | 25* | 51 | 4 | 18 | 74*
Cc1onc(-c2ccccc2)c1C(=O)NNC(=S)NC(=O)/C=C/c1ccccc1 | 93* | -1 | -8 | -43 | -4 | 30 | 5
Cc1cc(C)cc(NC(=O)C2(c3ccccc3)CC2(Cl)Cl)c1 (stereo not drawn) | 71* | 0 | -1 | -16 | 1 | 49 | 76*
COc1ccc(Nc2nc(N)c3ccccc3n2)c(OC)c1 | 0 | 0 | 4 | nt | nt | nt | nt
Cc1ccc([C@@H]2CC(=O)[C@@H]3CN(S(=O)(=O)c4ccc(C)cc4)[C@H](c4cccc(Cl)c4)C[C@@H]3N2S(=O)(=O)c2ccc(Cl)cc2)cc1 | 1 | 0 | nt | nt | nt | nt | nt
CC(=O)NC1=NN(C(C)=O)C(c2ccc(C(C)C)cc2)S1 (stereo not drawn) | 0 | 0 | 0 | 6 | 5 | -10 | nt
O=S(=O)(Nc1ccc(O)c(Sc2nc3ccccc3s2)c1)c1ccc(F)cc1 | 78* | 1 | 9 | 22 | 13 | 18 | 55*
SMILES | MPTP inh | TbMetRS inhib | NR3A LBD binder | WT yeast gro inh | EBV gp42 inh | CHOP inhibitor | Rh123 counter | others
COc1cc(CNCCO)cc(Cl)c1OCc1ccccc1Cl | 80* | -1 | -1 | 25 | -3 | -2 | -12 | MPTP abs DR=5.5*;MPTP cs DR=>80
COc1ccc(NC(=O)c2ccc(-c3ccccc3)cc2)cc1S(=O)(=O)N1CCOCC1 | 7 | 0 | -27 | -6 | -10 | 23 | nt
Cc1ccccc1Cn1ccc(NC(=O)CCSc2nc(-c3ccco3)cc(C(F)(F)F)n2)n1 | 0 | -1 | -25 | 14 | 1 | 54 | nt
Cc1c(Cl)cccc1NC(=S)N1CCN(c2ccc([N+](=O)[O-])cn2)CC1 | 8 | 0 | -1 | nt | 0 | 0 | nt
CC(C)(C)c1nc(N2CCN(C(=O)c3ccco3)CC2)c2nnn(Cc3ccccc3)c2n1 | 54* | -1 | -5 | 1 | 8 | 76* | 69*
O=C(COC(=O)C12CC3CC(CC(C3)C1)C2)Nc1nc2c(F)c(F)c(F)cc2s1 | 70* | -1 | 29* | 18 | -9 | 95* | 40*
CCC(=O)N1CC2(CC(c3cccc(NC(=O)COc4ccc(Cl)cc4)c3)=NO2)C[C@@H]1C(N)=O (stereo partly drawn) | nt | nt | nt | nt | -10 | 3 | nt
O=[N+]([O-])c1ccc(N/N=C/c2sc(N3CCOCC3)nc2-c2ccccc2)c(S(=O)(=O)Nc2ccccc2Cl)c1 | 91* | 0 | 7 | 24 | -27 | 85* | 65*
O=C(NCc1ccccc1F)Nc1ccc([N+](=O)[O-])cc1 | 94* | 1 | -8 | -7 | 0 | 6 | 89*
O=C(Nc1ccc2ccccc2c1)c1ccc(Cl)cc1 | 0 | 0 | -4 | nt | nt | nt | nt
O=C(Nc1cccc(C(F)(F)F)c1)OCCN1CCN(Cc2ccccc2)CCC1=O | 98* | 0 | -2 | 22 | -5 | -3 | 90*
Cc1ccc(-c2csc3ncnc(NS(=O)(=O)c4ccc(Cl)cc4)c23)cc1 | 85* | -1 | 16* | 19 | 11 | -68 | 63*
O=[N+]([O-])c1ccc(Sc2n[nH]c(-c3ccc(Cl)cc3Cl)n2)nc1 | 90* | 0 | -6 | 23 | -1 | -36 | 0 | MPTP abs DR=20*;MPTP cs DR=5.8*
c1ccc(COc2ccc(OCCCNC3CCCC3)cc2)cc1 | 90* | 0 | -1 | nt | -10 | 52 | -11 | MPTP abs DR=3.1*;MPTP cs DR=43*
Cc1ccc(NC(=O)Nc2nnc(Cc3ccc([N+](=O)[O-])cc3)s2)cc1C | 86* | -1 | 25* | 18 | 1 | 41 | 63*
COc1ccc(S(N)(=O)=O)cc1C(=O)NCCCN1CCN(c2ccccc2OC)CC1 | 1 | 0 | -2 | -5 | -8 | -28 | nt
CC1CCC(NC(=O)c2cc3ccccc3cc2O)CC1 (stereo not drawn) | 87* | 1 | 8 | nt | nt | nt | 94*
Cc1cc(C)c(S(=O)(=O)N2CCN(CCN3C(=O)c4cccc5cccc(c45)C3=O)CC2)cc1[N+](=O)[O-] | nt | nt | nt | 21 | -14 | 18 | nt

Assay outcomes deposited in PubChem by several laboratories.
